Source: ChEMBL document CHEMBL1759840, “2,3-Substituted quinoxalin-6-amine analogs as antiproliferatives: a structure-activity relationship study” (2011)
Active and inactive are the calls of the source. No cut-off for these calls is given here.

Tests used:
Type in all cases: functional
[1] = tested on: A549; test: Growth inhibition of human A549 cells at 20 uM after 72 hrs by alamar blue assay; conditions: for inhibition of growth at 20 µM: A549, 72 h, read-out: GI
Summary of the method: (§1)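 Single-concentration screen at 20 μM with 72 h exposure across a panel of cancer lines: lung A549, pancreatic AsPC1, colon HT29, breast MDA-MB-231, prostate PC3, ovarian SKOV3 and bone U2OS. Growth inhibition read after 72 h.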

[2] = tested on: ASPC1; test: Growth inhibition of human AsPC1 cells at 20 uM after 72 hrs by alamar blue assay; conditions: for inhibition of growth at 20 µM: ASPC1, 72 h, read-out: GI; summary of the method: as §1
[3] = tested on: HT-29; test: Growth inhibition of human HT-29 cells at 20 uM after 72 hrs by alamar blue assay; conditions: for inhibition of growth at 20 µM: HT-29, 72 h, read-out: GI; summary of the method: as §1
[4] = tested on: MDA-MB-231; test: Growth inhibition of human MDA-MB-231 cells at 20 uM after 72 hrs by alamar blue assay; conditions: for inhibition of growth at 20 µM: MDA-MB-231, 72 h, read-out: GI; summary of the method: as §1
[5] = tested on: PC-3; test: Growth inhibition of human PC3 cells at 20 uM after 72 hrs by alamar blue assay; conditions: for inhibition of growth at 20 µM: PC-3, 72 h, read-out: GI; summary of the method: as §1
[6] = tested on: SK-OV-3; test: Growth inhibition of human SKOV3 cells at 20 uM after 72 hrs by alamar blue assay; conditions: for inhibition of growth at 20 µM: SK-OV-3, 72 h, read-out: GI; summary of the method: as §1
[7] = tested on: U2OS; test: Growth inhibition of human U2OS cells at 20 uM after 72 hrs by alamar blue assay; conditions: for inhibition of growth at 20 µM: read-out: GI; summary of the method: as §1

| Compound | growth inhibition (GI) [1] | growth inhibition (GI) [2] | growth inhibition (GI) [3] | growth inhibition (GI) [4] | growth inhibition (GI) [5] | growth inhibition (GI) [6] | growth inhibition (GI) [7] | inhibition of growth at 20 µM [1] [%] | inhibition of growth at 20 µM [2] [%] | inhibition of growth at 20 µM [3] [%] | inhibition of growth at 20 µM [4] [%] | inhibition of growth at 20 µM [5] [%] | inhibition of growth at 20 µM [7] [%] | inhibition of growth at 20 µM [6] [%] |
| --- | --- | --- | --- | --- | --- | --- | --- | --- | --- | --- | --- | --- | --- | --- |
| Cc1nc2ccc(NC(=O)Nc3ccccc3)cc2nc1C | inactive | inactive | inactive | inactive | inactive | inactive | inactive | – | – | – | – | – | – | – |
| Cc1nc2ccc(NC(=O)N3CCCCC3)cc2nc1C | inactive | inactive | inactive | inactive | inactive | inactive | inactive | – | – | – | – | – | – | – |
| CC(=O)Nc1ccc2nc(-c3cccs3)c(-c3cccs3)nc2c1 | inactive | inactive | inactive | inactive | inactive | inactive | inactive | – | – | – | – | – | – | – |
| O=C(Nc1ccc(F)cc1)Nc1ccc2nc(-c3ccco3)c(-c3ccco3)nc2c1 | – | – | – | – | – | inactive | – | > 100 | > 100 | 74.2 | 38.4 | 90.7 | 55.6 | – |
| CC(=O)Nc1ccc2nc(-c3ccco3)c(-c3ccco3)nc2c1 | – | inactive | – | – | – | – | inactive | 57.8 | – | 7.6 | 20.3 | 57.7 | – | 9 |
| Cc1nc2ccc(NC(=O)N3CCCC3)cc2nc1C | inactive | inactive | inactive | inactive | inactive | inactive | inactive | – | – | – | – | – | – | – |
| O=C(Nc1ccccc1)Nc1ccc2nc(-c3ccccc3)c(-c3ccccc3)nc2c1 | inactive | inactive | inactive | inactive | inactive | inactive | inactive | – | – | – | – | – | – | – |
| CC(=O)Nc1ccc2nc(-c3ccccc3)c(-c3ccccc3)nc2c1 | inactive | inactive | inactive | inactive | inactive | inactive | inactive | – | – | – | – | – | – | – |
| O=[N+]([O-])c1ccc(NC(=S)Nc2ccc3nc(-c4ccco4)c(-c4ccco4)nc3c2)cc1 | – | inactive | – | – | – | inactive | – | 19.2 | – | 42 | 9 | 43.4 | 32.2 | – |
| O=C(Nc1ccc2nc(-c3ccco3)c(-c3ccco3)nc2c1)NN1CCC(Cc2ccccc2)CC1 | – | – | – | – | – | – | – | 93.1 | > 100 | 55.2 | 90.8 | > 100 | 80.3 | 47.6 |
| O=C(Nc1ccc(Cl)cc1)Nc1ccc2nc(-c3ccco3)c(-c3ccco3)nc2c1 | – | – | – | – | – | – | – | 99.2 | 81.1 | 86.3 | 92.5 | 86.4 | 87.4 | 55.8 |
| O=[N+]([O-])c1ccc(NC(=S)Nc2ccc3nc(-c4ccccc4)c(-c4ccccc4)nc3c2)cc1 | – | – | – | – | – | – | – | 16.6 | 55.5 | 81.2 | 72.6 | 81 | 76.1 | 55.8 |
| Cc1ccc(S(=O)(=O)N(c2ccc3nc(-c4cccs4)c(-c4cccs4)nc3c2)S(=O)(=O)c2ccc(C)cc2)cc1 | inactive | inactive | inactive | inactive | inactive | inactive | inactive | – | – | – | – | – | – | – |
| Cc1ccc(S(=O)(=O)Nc2ccc3nc(-c4ccccc4)c(-c4ccccc4)nc3c2)cc1 | inactive | inactive | inactive | inactive | inactive | inactive | inactive | – | – | – | – | – | – | – |
| O=C(Nc1ccc2nc(-c3ccccc3)c(-c3ccccc3)nc2c1)N1CCCC1 | – | – | inactive | – | – | – | – | 11 | 29.4 | – | 16.7 | 56.9 | 54.2 | 18.5 |
| O=C(Nc1ccc2nc(-c3ccco3)c(-c3ccco3)nc2c1)N1CCCC1 | – | – | – | – | – | – | – | 23.3 | 11.6 | 16.7 | 18.2 | 53.1 | 46.5 | 16.9 |
| S=C(Nc1ccccc1)Nc1ccc2nc(-c3ccccc3)c(-c3ccccc3)nc2c1 | inactive | inactive | inactive | inactive | inactive | inactive | inactive | – | – | – | – | – | – | – |
| S=C(Nc1ccccc1)Nc1ccc2nc(-c3ccco3)c(-c3ccco3)nc2c1 | – | inactive | – | – | – | inactive | – | 18 | – | 26.1 | 19.1 | 56.8 | 21.4 | – |
| Cc1nc2ccc(NC(=O)NN3CCC(Cc4ccccc4)CC3)cc2nc1C | – | inactive | – | – | – | – | – | 40.3 | – | 16.3 | 12.4 | 30.6 | 33.5 | 8.9 |
| O=C(Nc1ccc(-c2ccccc2)cc1)Nc1ccc2nc(-c3ccco3)c(-c3ccco3)nc2c1 | – | inactive | – | – | – | inactive | – | 13.8 | – | 72.4 | 50.2 | 88.5 | 46.9 | – |
| Cc1ccc(S(=O)(=O)N(c2ccc3nc(-c4ccco4)c(-c4ccco4)nc3c2)S(=O)(=O)c2ccc(C)cc2)cc1 | inactive | inactive | inactive | inactive | inactive | inactive | inactive | – | – | – | – | – | – | – |
| O=C(Nc1ccccc1)Nc1ccc2nc(-c3cccs3)c(-c3cccs3)nc2c1 | inactive | inactive | inactive | inactive | inactive | inactive | inactive | – | – | – | – | – | – | – |
